# Only some compounds are listed: those with a hit (about 2.9% of all), similar ones and a draw of the others.
# TRPC6 inh: inhibitors of mouse TRPC6 channel; Q61143; HEK293-TRPC6, membrane potential dye, ACh-evoked depolarization; stronger effect = lower value; B-score at 10 µM; actives 1.1% (n = 310,000); AID 2553;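 active = B-score under library mean minus 3 SD, initial fluorescence not abnormally high, positive integrated signal ratio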;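 also: B-score derived from integrated fluorescence ratio over the kinetic read; more negative B-score means stronger inhibition of depolarization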
# TRPC4 block: TRPC4 (mouse) channel inhibition. Q9QUQ5. HEK293 TRPC4beta/mu-opioid, DAMGO-evoked Fluo4 calcium flux; stronger effect = lower value. B-score at 10 µM. actives 0.39% (n = 300,000);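 active = B-score over 3 SD under the library average, no early fluorescence shift, positive overall ratio signal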
#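 Assay system: Stable TRPC4beta/mu-opioid receptor HEK293 cells | Reagent: DAMGO in two steps, submaximal then maximal | Compound dosing: Single concentration per test compound | Signal: Fluo4 Ca2+ flux fluorescence | Evaluation: Per-well B score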
# Kir21 inh: blocks the mouse Kir2.1 inward-rectifier potassium channel. P35561. HEK293-Kir2.1, FluxOR thallium flux fluorescence; stronger effect = lower value. B-score at 10 µM. actives 0.85% (n = 310,000);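 active = fluorescence ratio B-score at or below minus 3 SD of library scores, with starting-brightness B-score within 2 SD, cut at about -4.2 in these data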;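 also: channel flux triggered by added potassium and thallium sulfate stimulus; B-score of peak minus minimum fluorescence over baseline after thallium stimulus; more negative B-score means stronger Kir2.1 block with less thallium influx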
# Target sequence (P35561 whole entry, looked up): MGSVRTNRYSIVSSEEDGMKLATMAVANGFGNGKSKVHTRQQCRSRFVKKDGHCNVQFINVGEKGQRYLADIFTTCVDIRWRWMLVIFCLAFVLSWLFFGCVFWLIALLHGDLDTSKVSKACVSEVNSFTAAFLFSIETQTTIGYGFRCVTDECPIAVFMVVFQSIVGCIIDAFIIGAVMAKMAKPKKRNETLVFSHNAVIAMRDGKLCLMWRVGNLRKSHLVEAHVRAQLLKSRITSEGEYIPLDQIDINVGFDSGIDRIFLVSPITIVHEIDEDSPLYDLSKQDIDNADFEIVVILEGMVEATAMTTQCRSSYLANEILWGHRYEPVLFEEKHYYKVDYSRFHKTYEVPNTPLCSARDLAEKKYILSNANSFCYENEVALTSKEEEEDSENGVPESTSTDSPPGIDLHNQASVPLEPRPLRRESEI
# TRPC6 activator: activates the mouse TRPC6 cation channel | Q61143 | AID 2550 | actives 0.13% (n = 310,000) | HEK293-TRPC6 membrane potential dye fluorescence; stronger effect = higher value | B-score at 10 µM;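 active = B-score of the integrated fluorescence ratio above library mean plus 3 SD, and starting fluorescence ratio within library mean plus 5 SD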;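 also: higher score means more depolarization so channel activation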
# TRPC4 act: opens the mouse TRPC4 cation channel | Q9QUQ5 | HEK293 TRPC4beta/mu-opioid, Fluo4 calcium fluorescence; stronger effect = higher value | B-score at 10 µM | actives 0.49% (n = 310,000) | AID 2237;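 active = B-score above 5 SD of library B-scores, and initial fluorescence ratio not above library mean plus 5 SD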;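 also: positive B-score marks a calcium rise read as TRPC4 activation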
#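 Assay system: HEK293 stable line with TRPC4beta plus mu-opioid receptor; schedule: 45 min room-temperature Fluo4 loading, 110 s read; technique: kinetic Fluo4 calcium fluorescence; evaluation: integrated baseline-normalised fluorescence ratio, converted to per-well B score; controls: buffer (low) and maximal DAMGO (high)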
# TRPC4 potent: TRPC4 (mouse) allosteric potentiation; Q9QUQ5; HEK293 TRPC4beta/mu-opioid, DAMGO EC20, Fluo-4 Ca2+ flux; stronger effect = higher value; B-score at 10 µM; actives 0.42% (n = 310,000); AID 2227;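 active = B-score of calcium response area above 5 SD of library B-scores, with initial fluorescence ratio within 5 SD of library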;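 also: B-score of integrated fluorescence ratio over time as area under calcium response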
# * hit, by the source's call; i = inactive; . = no result given.
SMILES,TRPC6 inh,TRPC4 block,Kir21 inh,TRPC6 activator,TRPC4 act,TRPC4 potent
C(=N\N(Cc1ccccc1)c1ccccc1)/c1cccnc1,i,-6*,-1.2,i,i,i
CCCCN(CC)CCCNC(=O)c1cc2cc3ccc(C)cc3nc2o1,i,i,0.29,i,i,16*
CCC1(C(=O)c2ccccc2)C(c2ccc([N+](=O)[O-])cc2)C1(C(=O)OC)C(=O)OC (stereo not given),i,-7*,-0.76,i,i,i
CCC1CCc2sc(C(=O)NCC(c3ccc(OC)cc3)N3CCCC3)cc2C1 (stereo not given),i,i,-1.5,i,55*,i
Cc1ccc(NS(=O)(=O)c2ccc(C(=O)N3CC(C)OC(C)C3)cc2)cc1 (stereo not given),i,i,1.9,i,53*,i
O=C(COC(=O)c1cccc([N+](=O)[O-])c1)NCc1cccs1,i,.,0.35,i,i,i
CCCN(CCC)CCCNC(=O)c1cc2c(=O)n(CC)c3ccccc3c2s1,i,i,-1.1,i,50*,i
O=c1[nH]c(-[n+]2ccc3ccccc3c2)c(/C=N/N=C(\[O-])c2ccccc2)s1,i,-6*,1.1,i,i,i
Cc1cccc(NC(=S)N2CCOCC2)c1C,i,i,-2.6,i,i,i
CCCn1c(=O)c2sccc2n2c(CCCC(=O)NC3CCN(Cc4ccccc4)CC3)nnc12,i,i,-0.32,i,i,16*
COC(=O)CC(NC(=S)NC(=O)c1ccccc1)c1ccc(Br)cc1 (stereo not given),i,i,0.6,i,i,72*
O=[N+]([O-])c1ccc(C23CC4CC(CC(O)(C4)C2)C3)cc1,i,-6*,1.6,i,i,i
COc1ccccc1CN=C1Nc2ccccc2CS1,i,i,-13*,i,71*,i
O=C(COc1cccnc1[N+](=O)[O-])NCc1ccc(F)cc1,i,i,-0.06,i,i,i
CC(C)c1ccccc1OCCCCCN1CCOCC1,i,i,-3.1,i,i,13*
CC1=C/C(=C\C=C(C#N)C#N)N(C)c2ccccc21,i,i,-1.7,i,i,i
O=C1C(Nc2ccccc2)=C(N2CCCCC2)C(=O)c2ccccc21,i,i,0.28,i,i,i
CCOC(=O)c1c(CN2CCCCC2)n(C)c2cc(Br)c(O)cc12,i,i,0.33,i,i,i
Cc1ccc(/C=C2\SC(=S)N(CCCC(=O)Nc3ccccc3C(=O)O)C2=O)cc1,i,i,-0.08,i,i,i
Cc1cc(C)cc(NC(=O)c2ccc(Cn3nc(C)c(Cl)c3C)o2)c1,i,i,0.55,i,i,i
Cc1c(C#N)c(N)c(C(=O)c2ccccc2)n1Cc1ccccc1,i,i,-5.2*,i,i,i
CCN(CC)CCNC(=O)C(C)c1nn(CC)c(=O)c2ccccc12 (stereo not given),i,i,-0.69,i,i,i
COc1ccc(-n2c3c(c(=O)[nH]c2=O)C(NC(C)=O)(C(F)(F)F)C(=O)N3)cc1 (stereo not given),i,i,1.4,i,i,i
CCc1ccc(NS(=O)(=O)c2ccc3c(c2)CCN3C(=O)CCC(=O)O)cc1,i,i,0.93,i,i,i
COc1ccc(OC)c2sc(N(CCCN(C)C)C(=O)CCS(=O)(=O)c3ccccc3)nc12,i,i,-3.3,i,i,i
SMILES,TRPC6 inh,TRPC4 block,Kir21 inh,TRPC6 activator,TRPC4 act,TRPC4 potent
CCOC(=O)CN1C(=O)/C(=C/c2ccc(Cl)cc2)Oc2ccccc21,i,i,0.2,i,i,i
O=C(c1ccc(OC2CCN(Cc3ccc(F)cc3)CC2)cc1)N1CCCC1,i,i,-4.2*,i,i,i
COc1ccc(F)cc1C(=O)C1CCCN(Cc2ccc3c(c2)OCCO3)C1 (stereo not given),i,-7*,-0.04,i,i,i
CC(=O)N1c2ccccc2C(C)CC12CCCCC2 (stereo not given),i,i,-4.7*,i,i,i
CN1CCC(=C2c3ccccc3CCc3sccc32)CC1,-6.7*,i,-1.1,i,i,i
CCN(C(=O)c1ccc(Cl)cc1[N+](=O)[O-])c1ccccc1C,i,i,-5*,i,i,i
NC(=O)COC(=O)c1cc(-c2cccs2)nn1-c1ccccc1,i,.,-0.12,i,i,i
COc1ccc(C(=O)NC2CCCN(Cc3ccc(Cl)cc3)C2)c(OC)c1 (stereo not given),i,i,-0.86,i,i,i
COC(=O)c1ccc(/C=N/N2CCN(Cc3ccc(C)cc3C)CC2)cc1,i,i,0.19,i,i,16*
Cc1cc(OCC(=O)NNC(=S)NC(=O)c2cccs2)ccc1Cl,i,i,-2,i,i,19*
Cc1nn(C)c(Cl)c1CN1CCCC(CCC(=O)NCc2ccccc2F)C1 (stereo not given),i,i,-0.42,i,i,i
Cc1ccc(S(=O)(=O)N2CCC(C(=O)OCC(=O)N(C)CC(=O)Nc3ccc(F)cc3)CC2)cc1C,i,i,0.49,i,i,79*
CC(=O)OCCCN1C(=O)c2cccc3cc(Br)cc(c23)C1=O,i,-6*,0.26,i,i,i
Clc1cccc(Cl)c1C1Nc2cccc3cccc(c23)N1,-5.5*,i,0.84,i,i,i
c1ccc2c(NCCc3c[nH]c4ccccc34)c3ccccc3nc2c1,i,i,-12*,i,i,i
CC1CCN(CCOCCOc2ccccc2Br)CC1,i,i,-0.06,i,i,i
CCCSc1nc2cc(C)c(C)cc2n1CC(O)CO (stereo not given),i,i,0.22,i,i,i
CC(=O)Oc1ccc(C(=O)[C@H]2[C@H]3C(=O)N(c4ccc(C)cc4)C(=O)[C@H]3[C@@H]3C=CC=NN32)cc1,i,i,0.14,i,i,i
COc1ccc(C(CNC(=O)COc2ccccc2OC)N(C)C)cc1OC (stereo not given),i,i,0.88,i,137*,i
CCN(C(=O)c1c(-c2ccccc2Cl)noc1C)C1CCCCC1,i,-6*,-3,i,i,i
CSc1ccccc1NC(=O)CSCc1ccc(C)cc1,i,i,-5.1*,i,i,i
NC(=Nc1ccccc1)Nc1ccccc1,i,i,-0.42,i,134*,i
CCCn1c(NC(=O)c2ccc(Cl)c(S(=O)(=O)N3CCCC3)c2)nc2ccccc21,i,-7*,-2.1,i,i,32*

# Assay outcomes as filed in PubChem BioAssay.
